Results on eleven molecules are retold here after ChEMBL document CHEMBL1148966, “Cytotoxic steroidal saponins from Polygonatum zanlanscianense” (J Nat Prod, 2004).

Molecules are shown by their SMILES. In brackets after ≈: the same amount, converted by molar mass.

For this experiment, the system named is HeLa. Briefly: Cytotoxicity against human HeLa cells after 72 hrs by MTT assay. Type of experiment: functional, cell-based. A digest of the protocol:
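HeLa cells in 96-well microplates; viability by MTT colorimetric assay, optical density read at 570 nm on a plate reader; IC50 reported in µg/mL. Cisplatin run as positive control.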
In general terms: Tetrazolium dyes change colour on reduction, which living cells bring about.

The IC50 is the concentration at which inhibition is half-maximal. Read a high IC50 as weaker potency in that assay. On to `C[C@H]1O[C@@H](O[C@H]2CC[C@@]3(C)C(=CC[C@H]4[C@@H]5C[C@@H]6O[C@@]7(OC[C@H](CO)C[C@@H]7O)[C@@H](C)[C@@H]6[C@@]5(C)C(=O)C[C@@H]43)C2)[C@H](O)[C@@H](O)[C@H]1O[C@@H]1O[C@H](CO)[C@@H](O)[C@H](O)[C@H]1O` [POLYGONATOSIDE C], for which the IC50 was determined as 7.45 µg/mL (≈ 9.69 µM).
As to `C[C@H]1O[C@@H](O[C@H]2CC[C@@]3(C)C(=CC[C@H]4[C@@H]5C[C@@H]6O[C@]7(CC[C@@H](CO[C@@H]8O[C@H](CO)[C@@H](O)[C@H](O)[C@H]8O)CO7)[C@@H](C)[C@@H]6[C@@]5(C)C(=O)C[C@@H]43)C2)[C@H](O)[C@@H](O)[C@H]1O[C@@H]1O[C@H](CO)[C@@H](O)[C@H](O)[C@H]1O` [POLYGONATOSIDE A], the IC50 is 5.06 µg/mL (≈ 5.53 µM). This IC50 and that of the molecule before are within 1.5-fold of each other.
Take `C[C@@H]1CC[C@@]2(OC1)O[C@H]1C[C@H]3[C@@H]4CC=C5C[C@@H](O[C@@H]6O[C@H](CO)[C@@H](O[C@@H]7OC[C@@H](O)[C@@H](O)[C@@H]7O)[C@H](O)[C@H]6O[C@@H]6O[C@@H](C)[C@H](O)[C@@H](O)[C@H]6O)CC[C@]5(C)[C@H]4CC[C@]3(C)[C@H]1[C@@H]2C`: the IC50 is 14.6 µg/mL (≈ 17 µM). This IC50 is about 2.9-fold higher than that of the molecule before.
`C[C@@H]1CC[C@@]2(OC1)O[C@H]1C[C@H]3[C@@H]4CC=C5C[C@@H](O[C@@H]6O[C@H](CO)[C@@H](O[C@@H]7OC[C@@H](O)[C@@H](O[C@@H]8O[C@@H](C)[C@H](O[C@@H]9O[C@@H](C)[C@H](O)[C@@H](O)[C@H]9O)[C@@H](O)[C@H]8O)[C@@H]7O)[C@H](O)[C@H]6O[C@@H]6O[C@@H](C)[C@H](O)[C@@H](O)[C@H]6O)CC[C@]5(C)[C@H]4CC[C@]3(C)[C@H]1[C@@H]2C` [PARISSAPONIN PB] gave an IC50 of 3.14 µg/mL (≈ 2.74 µM).
Turning to `C[C@@H]1O[C@@H](O[C@H]2[C@H](O)[C@@H](O)[C@H](O[C@H]3CC[C@@]4(C)C(=CC[C@H]5[C@@H]6C[C@@H]7O[C@]8(CC[C@@H](CO[C@@H]9O[C@H](CO)[C@@H](O)[C@H](O)[C@H]9O)CO8)[C@@H](C)[C@@H]7[C@@]6(C)CC[C@@H]54)C3)O[C@@H]2CO)[C@H](O)[C@H](O)[C@H]1O` [POLYGONATOSIDE D], the IC50 came to 5.83 µg/mL (≈ 6.47 µM). This IC50 lies about 1.9-fold higher than the previous one.
Turning to `C[C@@H]1O[C@@H](O[C@H]2[C@H](O[C@H]3CC[C@@]4(C)C(=CC[C@H]5[C@@H]6C[C@@H]7O[C@]8(CC[C@@H](CO)CO8)[C@@H](C)[C@@H]7[C@@]6(C)CC[C@@H]54)C3)O[C@H](CO)[C@@H](O[C@@H]3O[C@@H](C)[C@H](O)[C@@H](O)[C@H]3O)[C@@H]2O)[C@H](O)[C@H](O)[C@H]1O`, the IC50 amounted to 3.62 µg/mL (≈ 4.09 µM).
Molecule `C[C@H]1[C@H]2[C@H](C[C@H]3[C@@H]4CC=C5C[C@@H](O[C@@H]6O[C@H](CO)[C@H](O[C@@H]7O[C@H](CO)[C@@H](O)[C@H](O)[C@H]7O)[C@H](O)[C@H]6O)CC[C@]5(C)[C@H]4CC(=O)[C@]23C)O[C@]12CC[C@@H](CO[C@@H]1O[C@H](CO)[C@@H](O)[C@H](O)[C@H]1O)CO2` had an IC50 of 5.13 µg/mL (≈ 5.51 µM).
`CC1=CC(=O)CC(C)(C)[C@H]1CC[C@@H](C)O[C@@H]1O[C@H](CO[C@@H]2O[C@H](CO)[C@@H](O)[C@H](O)[C@H]2O)[C@@H](O)[C@H](O)[C@H]1O` yielded an IC50 of 20.1 µg/mL (≈ 37.5 µM).
For the molecule `C[C@@H]1CC[C@@]2(OC1)O[C@H]1C[C@H]3[C@@H]4CC=C5C[C@@H](O[C@@H]6O[C@H](CO)[C@@H](O)[C@H](O)[C@H]6O[C@@H]6O[C@@H](C)[C@H](O)[C@@H](O)[C@H]6O)CC[C@]5(C)[C@H]4CC[C@]3(C)[C@H]1[C@@H]2C` [OPHIOPOGONIN C], inhibition was half-maximal at 6.23 µg/mL (≈ 8.62 µM) (IC50).
`C[C@@H]1CC[C@@]2(OC1)O[C@H]1C[C@H]3[C@@H]4CC=C5C[C@@H](O[C@@H]6O[C@H](CO)[C@@H](O)[C@H](O[C@@H]7O[C@H](CO)[C@@H](O)[C@H](O)[C@H]7O)[C@H]6O[C@@H]6O[C@@H](C)[C@H](O)[C@@H](O)[C@H]6O)CC[C@]5(C)[C@H]4CC[C@]3(C)[C@H]1[C@@H]2C` [GRACILLIN] registered an IC50 of 12.7 µg/mL (≈ 14.4 µM).
With `C[C@H]1[C@H]2[C@H](C[C@H]3[C@@H]4CC=C5C[C@@H](O[C@@H]6O[C@H](CO)[C@H](O[C@@H]7O[C@H](CO)[C@@H](O)[C@H](O)[C@H]7O[C@@H]7O[C@H](CO)[C@@H](O)[C@H](O)[C@H]7O)[C@H](O)[C@H]6O)CC[C@]5(C)[C@H]4CC[C@]23C)O[C@]12CC[C@@H](CO)CO2`, the IC50 was 5.24 µg/mL (≈ 5.71 µM).
